Source: PubChem BioAssay
FXIIa inh 1536: human FXIIa protease inhibitors, primary screen, biochemical, 1536-well; Coagulation factor XII (Homo sapiens), P00748; purified FXIIa, Boc-QGR-AMC fluorogenic substrate, 2 h; inhibition, % at 5 µM; 220,000 tested, 0.3% active; AID 800, 2007; in the data active = inhibition above about 40%
FXIa inh 1536: human FXIa protease inhibitors, primary screen, biochemical, 1536-well. Coagulation factor XI (Homo sapiens), P03951. 220,000 tested, 0.14% active. inhibition, % at 5 µM. purified FXIa, Boc-Glu-Ala-Arg-AMC fluorogenic substrate;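 active = inhibition of at least 40%; inactive = inhibition below 40%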;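 also: fluorescence of freed AMC excited at 355 nm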
Thrombin inh: human alpha-thrombin inhibitors, primary screen, counter-screen for coagulation protease inhibitor project, biochemical, 1536-well, fluorogenic AMC substrate; Prothrombin (Homo sapiens), P00734; Boc-VPR-AMC fluorogenic substrate cleavage; inhibition, % at 5 µM; 220,000 tested, 0.26% active; AID 1046, 2008;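 active = inhibition at or above 40%; inactive = inhibition below 40%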
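Test system: human alpha-thrombin; medium: pH 7.5 Tris-saline with Tween 20; times: reaction at room temperature; signal: AMC fluorescence at 355 nm excitation and 460 nm emission; also added: Boc-VPR-AMC substrate, 15 µM final; dosing: one concentration per compound, 5 µM, with 0.2% DMSO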
KLK5 inh: human KLK5 protease inhibitors, primary screen, biochemical, 1536-well; Kallikrein-5 (Homo sapiens), Q9Y337; recombinant hK5, fluorogenic AMC substrate cleavage; inhibition, % at 5 µM; 210,000 tested, 0.59% active;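 active = inhibition of 40% or more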
PERK inhibitor: block of dimerizer-induced PERK translation repression, primary screen, PERK inhibitor project, CHO PERK-DD cells, SEAP luminescence, HTS | 220,000 tested, 0.17% active | inhibition, % at 5.6 µM | Eukaryotic translation initiation factor 2-alpha kinase 3 (Homo sapiens), Q9NZJ5 | CHO PERK-DD fusion, SEAP luminescence translation reporter;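 active = inhibition above the mean inhibition of all tested compounds plus 3 SD, set separately per screening campaign, cut at about 2.9% in these data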;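 also: PERK kinase domain activated by AP20187 dimerizer at 100 nM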
Furin inh: human furin inhibitors, primary screen, biochemical, fluorescence intensity; P09958; purified furin, fluorogenic substrate cleavage; inhibition, % at 20 µM or 30 µM; 220,000 tested, 0.061% active; in the data active = inhibition above about 25%
Target sequence (P09958 108-714 limits assumed): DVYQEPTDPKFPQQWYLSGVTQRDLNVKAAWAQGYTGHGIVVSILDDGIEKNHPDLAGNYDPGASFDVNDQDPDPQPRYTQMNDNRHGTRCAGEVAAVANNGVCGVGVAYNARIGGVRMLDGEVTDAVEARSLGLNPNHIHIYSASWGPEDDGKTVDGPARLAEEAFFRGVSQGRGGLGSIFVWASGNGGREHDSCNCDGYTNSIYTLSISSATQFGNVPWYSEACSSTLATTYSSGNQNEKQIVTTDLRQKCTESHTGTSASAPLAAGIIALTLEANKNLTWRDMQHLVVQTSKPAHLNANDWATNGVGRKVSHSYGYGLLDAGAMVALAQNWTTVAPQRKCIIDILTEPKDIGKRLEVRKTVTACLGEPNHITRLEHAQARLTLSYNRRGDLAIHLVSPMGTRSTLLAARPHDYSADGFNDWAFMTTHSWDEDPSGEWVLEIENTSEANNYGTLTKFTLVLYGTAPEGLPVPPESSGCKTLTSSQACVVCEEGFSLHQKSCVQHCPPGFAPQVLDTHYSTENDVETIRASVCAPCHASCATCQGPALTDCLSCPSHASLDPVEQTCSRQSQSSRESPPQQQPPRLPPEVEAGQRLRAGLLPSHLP
A number is an active result; i = inactive; nt = no result shown. Rows were chosen to be rich in hits. Some 1.2% of all compounds tested hit in one or more screens of this group.

SMILES | FXIIa inh 1536 | FXIa inh 1536 | Thrombin inh | KLK5 inh | PERK inhibitor | Furin inh
COC(C/C=C/[C@@H](O)COCc1ccccc1)OC | i | i | i | 46 | nt | i
CCCCOc1ccc(-c2ncc(Cl)cn2)cc1 | i | i | i | i | i | 28
O=C1CC(N(CCc2ccccc2)C(=S)Nc2cc(Cl)ccc2Cl)C(=O)N1c1c(Cl)cccc1Cl (stereo not given) | i | i | i | i | i | i
CCOC(=O)c1c(C)nc2sc3c(=O)n(-c4ccc(C(C)=O)cc4)cnc3c2c1-c1ccc(OC)cc1 | i | i | i | i | i | i
CC(=O)Nc1ccc(C(=O)OCC(=O)N(Cc2ccccc2)C(C)(C)C)cc1 | i | i | i | i | i | i
Cc1cc(Oc2ccc(-c3nnc(-c4ccccc4)o3)cc2[N+](=O)[O-])ccc1Cl | i | i | i | 43 | i | i
O=S1(=O)N=C(Oc2ccccc2)c2ccccc21 | i | i | i | i | 2.9 | i
Cc1cc(C(=O)Nc2nc(C)c(C(=O)N(C)C)s2)ccc1[N+](=O)[O-] | 53 | i | 43 | i | i | i
Cc1cc(C(=O)N/N=C/c2c(C)nn(-c3ccccc3)c2C)c(C)o1 | i | i | i | i | i | i
O=C(Nc1nc(-c2ccccn2)cs1)C1CC1 | i | i | i | i | i | i
COc1ccc(S(=O)(=O)N2CCCC2C(=O)NCc2cccs2)cc1 (stereo not given) | i | i | i | 48 | i | i
Cn1c(SCC(=O)Nc2nc(C(C)(C)C)cs2)nnc1C1CC1 | i | i | nt | i | i | i
COc1ccc(C(=O)O)cc1S(=O)(=O)N(CCc1ccccc1)Cc1ccccc1 | i | i | i | i | i | i
O=C(O)c1cccc(-n2cccc2/C=C/[N+](=O)[O-])c1 | i | i | i | i | 3.2 | i
O=C1N(CN2CCN(Cc3ccccc3)CC2)c2ccccc2C12OCCCO2 | i | i | nt | i | i | i
CC(=O)c1ccc(S(=O)(=O)N2CCN(CC#N)CC2)cc1 | i | i | i | i | 4.5 | i
C/C(=N\NC(=S)NCc1ccccc1)c1ccc(C#N)cc1 | i | i | i | 54 | i | i
O=C(NNC(=O)C1CCN(c2ncccn2)CC1)c1ccc(Cl)cc1 | i | i | i | i | i | i
O=C(NCc1ccco1)c1scc2c1OCCO2 | 43 | i | i | i | i | i
CCC(C)(C(=O)NC1CCCCC1)N(Cc1cccs1)C(=O)Cc1cccs1 (stereo not given) | i | i | i | i | i | i
COc1ccccc1CNC(=O)CSc1nc2ccccc2c(=O)n1CCCN1CCOCC1 | i | i | i | i | i | i
COc1cc([N+](=O)[O-])cc2sc(NC(C)=O)nc12 | i | 60 | i | i | i | i
Cc1ccc([N+](=O)[O-])c2c1C(N1CC(C)OC(C)C1)C(C)(C)O2 (stereo not given) | i | i | i | i | i | i
COc1ccc([N+](=O)[O-])cc1NC(=O)CC1SC(=Nc2cccc(C)c2C)N(/N=C/c2cccc(OC)c2OC)C1=O (stereo not given) | i | 102.2 | i | i | i | i
CCOC(=O)C1(CC2CCCCO2)CCN(Cc2ccccc2-c2ccco2)CC1 (stereo not given) | i | i | i | i | i | i
SMILES | FXIIa inh 1536 | FXIa inh 1536 | Thrombin inh | KLK5 inh | PERK inhibitor | Furin inh
NS(=O)(=O)c1ccc(-c2ccc(/C=N/Nc3ccc(C(=O)O)cc3)o2)cc1 | i | i | i | i | 3.0 | i
O=C(CSc1nc2ccccc2n1Cc1ccccc1Cl)N/N=C/c1ccccc1C(=O)O | i | i | i | 47.1 | i | i
CC(=O)N1NC(=Nc2ccccc2)SC1(C)C | i | i | i | i | i | i
O=C(NN=C1CCCCCC1)c1cn(-c2ccccc2)nc1-c1ccccc1 | i | i | 100 | i | i | i
COc1cc(C(=O)Nc2nc(-c3cccs3)cs2)cc(OC)c1OC | i | i | 73.2 | i | i | i
CC1CC1C(=O)OCC(=O)Nc1cccc([N+](=O)[O-])c1 (stereo not given) | i | i | i | i | i | i
